Measurements taken from PMC5325675 (Molecular cell, 2017).
Substitutions are numbered along the chain they refer to.

Assays:
[1] = biological target: T1, PTP1BP185G (Homo sapiens, UniProt P18031, P185G); test: Fluorescence affinity measurement, PTP1BP185G; settings: binding to PTP1BP185G (catalytically dead variant)
T1 sequence (P18031 1-301 P185G): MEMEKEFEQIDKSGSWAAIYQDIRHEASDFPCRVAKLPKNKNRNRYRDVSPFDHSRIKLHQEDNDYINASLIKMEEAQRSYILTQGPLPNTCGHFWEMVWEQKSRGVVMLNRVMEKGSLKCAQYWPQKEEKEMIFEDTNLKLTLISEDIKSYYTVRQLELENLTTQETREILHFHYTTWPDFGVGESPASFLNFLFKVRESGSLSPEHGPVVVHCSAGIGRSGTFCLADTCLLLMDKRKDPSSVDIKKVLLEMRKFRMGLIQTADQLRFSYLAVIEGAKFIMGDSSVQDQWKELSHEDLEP
In short: (§1)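 Human PTP1B catalytic domain (residues 1-301; Δ7 is 1-284) was expressed in E. coli BL21(DE3) RIL and the His-tag removed with TEV. Protein at 2.5 µM in 50 mM HEPES pH 7.5, 150 mM NaCl, 0.5 mM TCEP was titrated with test compound (0-140 µM), with a DMSO-only control. Fluorescence was read at excitation 280 nm, emission 300-550 nm. KD came from a quadratic single-site fit; triplicate.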

[2] = biological target: T2, PTP1B (residues 1-301) (Homo sapiens, UniProt P18031); test: Fluorescence affinity measurement of inhibitor binding to PTP1B; settings: binding to PTP1B (wt, 1-301); Table S1
T2 sequence (P18031 1-301): T1 sequence (P18031 1-301 P185G) with G185P

[3] = biological target: T3, PTP1BYAYA (Y152AY153A) (Homo sapiens, UniProt P18031, Y152A/Y153A); test: Fluorescence affinity measurement, PTP1BYAYA; settings: binding to PTP1BYAYA
T3 sequence (P18031 1-301 Y152A/Y153A): T1 sequence (P18031 1-301 P185G) with Y152A, Y153A, G185P
In short: as §1

[4] = biological target: T4, PTP1BΔ7 (residues 1-284) (Homo sapiens, UniProt P18031); test: Fluorescence affinity measurement, PTP1BΔ7; settings: binding to PTP1BΔ7
T4 sequence (P18031 1-284): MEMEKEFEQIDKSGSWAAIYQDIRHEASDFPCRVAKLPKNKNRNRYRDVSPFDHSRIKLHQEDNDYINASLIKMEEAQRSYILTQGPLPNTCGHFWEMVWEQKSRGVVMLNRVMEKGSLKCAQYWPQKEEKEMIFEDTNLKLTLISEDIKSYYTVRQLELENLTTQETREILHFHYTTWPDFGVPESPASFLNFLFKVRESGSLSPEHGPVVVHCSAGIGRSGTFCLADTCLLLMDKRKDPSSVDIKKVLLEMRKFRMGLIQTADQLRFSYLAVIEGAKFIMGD
In short: as §1

[5] = biological target: T5, PTP1BYAYA (Homo sapiens, UniProt P18031, Y152A/Y153A); test: pNPP activity assay with TCS401; type: biochemical
T5 sequence (P18031 1-301 Y152A/Y153A): T1 sequence (P18031 1-301 P185G) with Y152A, Y153A, G185P
In short: (§2)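 Freshly prepared enzyme (0.15 µM) in 50 mM HEPES pH 7.5, 150 mM NaCl, 0.5 mM TCEP was run with pNPP (0-6000 µM), with or without test compound at 100 or 300 µM (0.4 or 1.2% DMSO). Reactions ran 30 min at 30°C, were stopped with 0.5 M NaOH and read at 405 nm, minus no-enzyme blanks. Km came from Michaelis-Menten fits and Ki from Km,obs = Km(1+[I]/Ki). Duplicates, repeated 3-6 times.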

[6] = biological target: T6, PTP1BN193A (Homo sapiens, UniProt P18031, N193A); test: pNPP activity assay with TCS401; type: biochemical
T6 sequence (P18031 1-301 N193A): T1 sequence (P18031 1-301 P185G) with G185P, N193A
In short: as §2

[7] = biological target: T7, PTP1BT178A (Homo sapiens, UniProt P18031, T178A); test: Fluorescence affinity measurement, PTP1BT178A; settings: binding to PTP1BT178A
T7 sequence (P18031 1-301 T178A): T1 sequence (P18031 1-301 P185G) with T178A, G185P
In short: as §1

[8] = biological target: T8, PTP1BΔ7 (Homo sapiens, UniProt P18031); test: pNPP activity assay with TCS401; type: biochemical
T8 sequence (P18031 1-284): T4 sequence (P18031 1-284)
In short: as §2

[9] = biological target: T9, PTP1BL192A (Homo sapiens, UniProt P18031, L192A); test: Fluorescence affinity measurement, PTP1BL192A; settings: binding to PTP1BL192A
T9 sequence (P18031 1-301 L192A): T1 sequence (P18031 1-301 P185G) with G185P, L192A
In short: as §1

[10] = biological target: T6, PTP1BN193A; test: Fluorescence affinity measurement, PTP1BN193A; settings: binding to PTP1BN193A
In short: as §1

Question: For `O=C(O)C(=O)Nc1sc2c(c1C(=O)O)CCNC2` [TCS401], which Kd [1] is on record?
Answer: 20 ± 0.6 µM

Question: What about the Kd [2] of the same molecule?
Answer: ~26 µM

Question: What about the Kd [3] of the same molecule?
Answer: 26 ± 3 µM

Question: And the Kd [4]?
Answer: 33 ± 6 µM

Question: What about the “Ki (competition between substrate and TCS401) compared with PTP1B” value (“Ki … compared with PTP1B” for short) [5] of the same molecule?
Answer: higher Ki values

Question: What about the “Ki … compared with PTP1B” value [6] of the same molecule?
Answer: higher Ki values

Question: And the Kd [7]?
Answer: 45 ± 3.5 µM

Question: What about the “Ki … compared with PTP1B” value [8] of the same molecule?
Answer: higher Ki values

Question: What about the Kd [9] of the same molecule?
Answer: 39 ± 6 µM

Question: What about the Kd [10] of the same molecule?
Answer: 37 ± 4 µM
